Screening results from PubChem BioAssay.
The list is not random: actives were taken first. Their share in the collection is about 2.8%.
NPY-Y1 PAM-ag: NPY-Y1 receptor potentiators or agonists, primary screen, cell-based | Neuropeptide Y receptor type 1 (Homo sapiens), P25929 | NPY-Y1 expressing cells, potentiator/agonist activation | activation, % at 3.6 µM | actives 0.37% (n = 220,000) | AID 1304, 2008; in the data active means activation above about 33%, passing the limit was not always enough;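 further: cells stimulated with NPY at EC10 then isoproterenol at EC100; 0% = low agonist plus stimulus and 100% = saturating agonist plus stimulus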
Target sequence (P25929 whole entry, looked up): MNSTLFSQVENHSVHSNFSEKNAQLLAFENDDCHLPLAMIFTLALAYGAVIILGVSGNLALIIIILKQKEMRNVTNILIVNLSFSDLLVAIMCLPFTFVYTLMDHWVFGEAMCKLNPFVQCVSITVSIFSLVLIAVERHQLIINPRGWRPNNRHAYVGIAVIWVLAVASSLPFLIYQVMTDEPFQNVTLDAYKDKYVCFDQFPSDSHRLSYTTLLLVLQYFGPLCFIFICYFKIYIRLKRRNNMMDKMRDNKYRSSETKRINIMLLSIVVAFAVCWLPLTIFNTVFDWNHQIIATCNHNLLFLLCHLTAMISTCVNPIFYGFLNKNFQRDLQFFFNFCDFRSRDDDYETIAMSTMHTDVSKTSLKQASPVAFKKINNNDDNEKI
NPY-Y2 antag: NPY-Y2 receptor antagonists, primary screen, cell-based; NPY-Y2 expressing cells, antagonist mode; inhibition, % at 2.7 µM; AID 793, 2007; Neuropeptide Y receptor type 2 (Homo sapiens), P49146; actives 0.99% (n = 140,000); in the data active means inhibition above about 17%;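 further: 0% = vehicle with agonist challenge and 100% = reference antagonist with challenge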
NPY-Y2 PAM-ag: NPY-Y2 potentiators or agonists, primary screen, cell-based. Neuropeptide Y receptor type 2 (Homo sapiens), P49146. activation, % at 3.6 µM. actives 0.45% (n = 220,000). cells expressing NPY-Y2, potentiator/agonist read-out; in the data active means activation above about 27%;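 further: cells stimulated with NPY near EC25 plus isoproterenol at EC100; 0% = vehicle plus submaximal agonist and 100% = vehicle plus saturating agonist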
EP2 mod: EP2 receptor modulators, cAMP readout, primary screen, cell-based, HTRF cAMP, PGE2 stimulation | EP2-expressing cells, cAMP HTRF FRET, PGE2 co-stimulation | induction, % at 25 µM | actives 0.83% (n = 260,000);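 active means compounds whose cAMP rise, as percent of the full-agonist control response, exceeds 60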;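 further: rat C6 glioma line stably carrying human EP2 under a CMV promoter; the protocol text gives 20 µM as final concentration; 100% = response of wells given 1 µM PGE2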
PGE2 EP2 inh: human EP2 receptor antagonists, primary screen, TR-FRET cAMP, C6 glioma cells; C6 glioma cells expressing human EP2; cells stimulated with saturating PGE2; inhibition, % at 25 µM; actives 0.52% (n = 260,000);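 active means percent inhibition above 40 after rounding to a whole number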;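 further: rat C6 glioma host cells with rolipram phosphodiesterase inhibitor present; the protocol text gives 20 µM as final concentration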
NPY-Y1 antag: NPY-Y1 receptor antagonists, primary screen, cell-based; inhibition, % at 3.6 µM; HEK293-CNG Y1 cells, membrane potential fluorescence; NPY at EC95, then isoproterenol; AID 1040, 2008; actives 1% (n = 200,000);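 active means inhibition above the campaign mean inhibition of all tested compounds plus 3 SD, cut at about 20% in these data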;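 further: 0% = DMSO wells given NPY plus isoproterenol and 100% = isoproterenol alone without NPY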
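Test system – HEK293 Y1/CNG channel cell line · Also added – NPY agonist 25 nM, then isoproterenol 1 µM plus Ro 20-1724 25 µM · Compound dosing – one concentration, 3.6 µM, in 0.4% DMSO · Schedule – compound incubation 1 h at room temperature, readout 45 min post-stimulation · Technique – fluorescence, membrane potential probe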
NPY-Y1 antag ct: NPY-Y1 receptor antagonists, selectivity check, counter-screen for NPY-Y2 antagonist project, cell-based; shares compounds with NPY-Y2 antag; cell-based NPY-Y1 antagonism counterscreen; inhibition, % at 3.6 µM; actives 19% (n = 710); in the data active means inhibition above about 20%;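 further: cells challenged with NPY then isoproterenol with cAMP sensed through a CNG channel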
NPY-Y2 ant conf: NPY-Y2 receptor antagonists, retest of hits, confirmation, HEK293-CNG cells, membrane potential fluorescence, triplicate; shares compounds with NPY-Y2 antag; HEK293 NPY-Y2 CNG channel; inhibition, % at 2.8 µM; actives 32% (n = 710); AID 1257, 2008;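 active means mean inhibition of triplicate wells above the hit cutoff set in the primary screen, cut at about 17% in these data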;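 further: 0% = DMSO with NPY challenge and 100% = BIIE0246 high control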
An asterisk follows results filed as active; nt = no result given.

SMILES	NPY-Y1 PAM-ag	NPY-Y2 antag	NPY-Y2 PAM-ag	EP2 mod	PGE2 EP2 inh	NPY-Y1 antag	NPY-Y1 antag ct	NPY-Y2 ant conf
CCOC(=O)c1c(CSC(=N)N)n(-c2ccc(Br)cc2)c2cc(Br)c(OC(C)=O)cc12	81*	26*	74*	-57	15	-3	14	16
c1ccc2c(N3CCCCC3)nc(N3CCCCC3)nc2c1	-7	23*	-16	-56	nt	0	5	1
COC(=O)[C@H]1CCc2ccccc2N1C(=O)Nc1ccc(Cl)cc1	nt	nt	nt	-12	nt	nt	nt	nt
COC(=O)c1ccc(COC(=O)c2ccc(N(C)C)cc2)cc1	-46	20*	-5	-12	14	8	4	10
O=C(CNc1ccc2c(c1)OCO2)N/N=C\c1ccccc1Cl	-42	40*	-9	-23	15	10	4	9
CCOc1ccc(-n2c(-c3ccccc3)nnc2-c2ccccc2)cc1	-32	21*	-24	53	5	10	7	15
Cc1ccc(/C=C/C(=O)N2CCN(c3cccc(C(F)(F)F)c3)CC2)cc1	3	21*	-14	19	5	10	21*	14
COc1cccc(CC(=O)N2CCC(n3nc(C4CC4)ccc3=O)CC2)c1	nt	nt	nt	-37	nt	nt	nt	nt
COC(=O)c1c(NC(=O)COc2ccccc2C)sc2c1C(C(=O)OC)CC2 (centres undefined)	nt	nt	nt	40	12	nt	nt	nt
CCOC(=O)CCCCC(=O)c1[nH]c(=O)[nH]c1C[n+]1ccccc1	2	nt	-1	14	4	4	nt	nt
Cc1nc(C(=O)Nc2cccc(Cl)c2)nn1-c1cc(OC(C)C)c(Cl)cc1Cl	-40	17*	-36	-7	4	18	20*	16
O=C1c2ccccc2NC(c2ccc(Cl)cc2Cl)N1Cc1ccccc1 (centres undefined)	-12	28*	-16	61*	9	14	6	11
O=C1C=CC(=O)N1c1ccc(O)cc1	-4	nt	-12	-55	8	nt	nt	nt
Cc1c(NC(=O)c2ccc(COc3ccc4ccccc4c3)o2)c(=O)n(-c2ccccc2)n1C	-11	18*	-4	-9	4	8	15	9
CCOC(=O)c1c(NC(=O)c2ccc(Cl)s2)sc(C)c1C	nt	nt	nt	nt	13	nt	nt	nt
O=C1CCCC2=C1C(c1ccncc1)c1c(nc(SCc3ccccc3Cl)[nH]c1=O)N2 (centres undefined)	-5	2	-6	-5	16	-1	nt	nt
COc1ccc(OCCNc2cc(N3CCCCC3)ccc2[N+](=O)[O-])cc1	-12	18*	-7	-6	nt	7	4	7
Cc1nn(CC(=O)N2CCN(Cc3ccco3)C[C@@H]2C(C)C)c(=O)c2ccccc12	nt	nt	nt	-20	nt	nt	nt	nt
C=CS(=O)(=O)c1ccc(Oc2ccc(S(=O)(=O)C=C)cc2)cc1	31	2	4	-61	72*	3	nt	nt
O=C(c1cnccn1)N1CCc2c([nH]c3ccccc23)C1c1cccc(Cl)c1 (centres undefined)	11	nt	11	-3	3	6	nt	nt
CCC1c2ccsc2CCN1Cc1ccc(OCCOC)c(OC)c1 (centres undefined)	nt	nt	nt	16	7	nt	nt	nt
COc1ccccc1OCCCCN1CCN(C(c2ccccc2)c2ccccc2)CC1	-34	20*	-28	21	6	5	14	25*
CSc1nc(N(C)CCO)c2sc3nc(-c4ccco4)c4c(c3c2n1)CCC4	4	-2	13	11	17	0	nt	nt
CCc1ccccc1NC(=S)N(Cc1ccco1)Cc1cc2ccc(C)cc2[nH]c1=O	nt	nt	nt	37	10	nt	nt	nt
Nc1c2c(nc3sc4c(c13)CCCC4)CCCCCC2	-10	19*	0	-51	12	7	14	18*
SMILES	NPY-Y1 PAM-ag	NPY-Y2 antag	NPY-Y2 PAM-ag	EP2 mod	PGE2 EP2 inh	NPY-Y1 antag	NPY-Y1 antag ct	NPY-Y2 ant conf
N#Cc1nc(-c2cccs2)oc1N1CCN(c2ccccc2)CC1	-49	18*	-7	13	12	12	7	12
O=P(CCCCCCCCCP(=O)(c1ccccc1)c1ccccc1)(c1ccccc1)c1ccccc1	27	18*	-16	20	8	-7	2	111*
O=C(CSc1nnc2n(Cc3ccc(F)cc3)c3ccccc3n12)Nc1c[nH]c(=O)[nH]c1=O	nt	nt	nt	-9	10	nt	nt	nt
Cc1nn(C)cc1CN1CCc2c(nc(N3CC(C)OC(C)C3)[nH]c2=O)C1 (centres undefined)	nt	nt	nt	-41	nt	nt	nt	nt
Cc1cc(Oc2ccc(Br)cc2)nc(SCC(=O)c2ccccc2)n1	-72	39*	-56	33	9	52*	nt	nt
Cc1cc(C(=O)Cn2nnc(-c3ccc(Cl)cc3)n2)c(C)n1CC1CCCO1 (centres undefined)	-32	20*	-3	-4	5	14	17	7
CCn1c(N2CCC(C(=O)NCc3ccc(F)cc3)CC2)nc2ccccc21	nt	nt	nt	-39	nt	nt	nt	nt
O=C(NCCCc1ccccn1)c1cc(-c2ccccn2)n[nH]1	nt	nt	nt	-84	10	nt	nt	nt
CCc1nc(SCCO)c2oc3ccccc3c2n1	-44	1	0	35	10	-7	nt	nt
CC1CCCC(C)N1C(=O)c1cc(-c2ccccc2)on1 (centres undefined)	nt	nt	nt	5	12	nt	nt	nt
CCOC(=O)C(C)Sc1nc2c(c(=O)[nH]c(=O)n2C)n1CCc1ccccc1 (centres undefined)	-14	2	-3	21	13	-1	nt	nt
COc1cc(/C=N/NC(N)=O)ccc1OCC(=O)Nc1ccc(C)c(C)c1	-14	18*	-16	-12	5	-1	11	34*
CCOc1c(/C=C\c2nc(O)c([N+](=O)[O-])c(=O)[nH]2)cccc1OC	nt	nt	nt	0	12	nt	nt	nt
CC(C)CCNC(=O)c1cc(-c2ccco2)nc2ccccc12	-149	33*	-112	-14	6	19	40*	40*
CC(=O)c1ccc(NC(=O)CSc2nnc3c(C)cc4ccc(C)cc4n23)cc1	nt	nt	nt	-12	20	nt	nt	nt
C=CCn1c(SCC(=O)Nc2ccc(OCC)cc2)nc2sc(C)cc2c1=O	nt	nt	nt	-18	12	nt	nt	nt
O=C(NNC(=S)NCc1ccccc1)c1ccc2c(c1)OCO2	-13	7	-19	-7	2	10	nt	nt
